{
  "source": "ChEMBL document CHEMBL3751804",
  "about": "“Carbazole-containing sulfonamides and sulfamides: Discovery of cryptochrome modulators as antidiabetic agents” (Bioorg Med Chem Lett, 2016)",
  "data": [
    {"test_system": "Mus musculus", "test": "Antidiabetic activity in diet-induced obese C57BL/6J mouse model assessed as reduction of glucose AUC at 100 mg/kg, qd for 7 days", "assay_type": "functional", "design": "scale not given: the % may be the effect or the level left", "details": "not given; call rule not given here", "procedure,_shortened": "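Diet-induced obese C57BL/6J mice (25 weeks old, high-fat diet for 19 weeks) dosed 100 mg/kg once daily for 7 days, then given an oral glucose tolerance test; glucose clearance expressed as percent reduction in glucose AUC.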", "units": {"Activity": "%"}, "values": [
      {"compound": "O=S1(=O)CCCN1CC(O)Cn1c2ccccc2c2ccccc21", "note": "(stereo unspecified)", "Activity": 41}
    ]},
    {"test_system": "not listed separately", "test": "Mean plasma residence time in po dosed ICR mouse", "assay_type": "ADME, organism-based", "details": "not given", "procedure,_shortened": "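Male ICR mice dosed orally; plasma concentrations followed to derive mean plasma residence time (h).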", "units": {"MRT": "h"}, "values": [
      {"compound": "O=S1(=O)CCCN1CC(O)Cn1c2ccccc2c2ccccc21", "note": "(stereo unspecified)", "MRT": 7.63},
      {"compound": "O=S1(=O)NCCCN1CC(O)Cn1c2ccccc2c2ccccc21", "note": "(stereo unspecified)", "MRT": 5.12},
      {"compound": "CN(CC(O)Cn1c2ccccc2c2ccccc21)S(C)(=O)=O", "note": "(stereo unspecified)", "MRT": 3.01},
      {"compound": "CS(=O)(=O)NCC(O)Cn1c2ccccc2c2ccccc21", "note": "(stereo unspecified)", "MRT": 1.92}
    ]},
    {"biological_target": "Voltage-gated inwardly rectifying potassium channel KCNH2 (Homo sapiens, UniProt Q12809)", "sequence (Q12809 whole entry)": "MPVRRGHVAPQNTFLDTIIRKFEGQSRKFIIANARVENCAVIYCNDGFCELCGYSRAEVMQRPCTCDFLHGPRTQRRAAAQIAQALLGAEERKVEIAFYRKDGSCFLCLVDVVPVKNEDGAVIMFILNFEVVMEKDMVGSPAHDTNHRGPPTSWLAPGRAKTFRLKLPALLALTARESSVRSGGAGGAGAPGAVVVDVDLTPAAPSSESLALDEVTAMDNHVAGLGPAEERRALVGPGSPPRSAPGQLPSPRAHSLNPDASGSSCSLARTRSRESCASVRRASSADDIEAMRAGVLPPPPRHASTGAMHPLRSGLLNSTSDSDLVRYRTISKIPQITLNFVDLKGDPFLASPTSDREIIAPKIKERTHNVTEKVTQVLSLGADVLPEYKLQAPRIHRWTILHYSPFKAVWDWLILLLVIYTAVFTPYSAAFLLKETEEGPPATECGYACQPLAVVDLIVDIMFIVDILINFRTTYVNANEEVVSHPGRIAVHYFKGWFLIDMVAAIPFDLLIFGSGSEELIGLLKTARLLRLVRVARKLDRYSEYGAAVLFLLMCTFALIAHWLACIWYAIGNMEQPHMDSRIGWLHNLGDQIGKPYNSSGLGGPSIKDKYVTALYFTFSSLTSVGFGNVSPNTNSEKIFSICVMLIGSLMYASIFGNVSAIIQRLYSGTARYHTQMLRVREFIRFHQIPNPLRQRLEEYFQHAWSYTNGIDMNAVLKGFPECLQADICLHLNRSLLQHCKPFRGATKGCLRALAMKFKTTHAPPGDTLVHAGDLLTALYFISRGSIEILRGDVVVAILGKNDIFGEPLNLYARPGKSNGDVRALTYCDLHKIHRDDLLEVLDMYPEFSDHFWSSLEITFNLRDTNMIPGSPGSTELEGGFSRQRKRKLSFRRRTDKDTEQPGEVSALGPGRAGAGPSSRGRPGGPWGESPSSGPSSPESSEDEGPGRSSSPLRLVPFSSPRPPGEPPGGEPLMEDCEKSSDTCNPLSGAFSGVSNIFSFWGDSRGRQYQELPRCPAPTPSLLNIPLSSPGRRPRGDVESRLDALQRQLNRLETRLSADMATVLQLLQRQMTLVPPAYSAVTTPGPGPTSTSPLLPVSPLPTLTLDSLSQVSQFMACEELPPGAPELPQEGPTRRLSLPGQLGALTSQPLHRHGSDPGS", "test": "Inhibition of human ERG", "details": "not given", "values": [
      {"compound": "O=S1(=O)CCCN1CC(O)Cn1c2ccccc2c2ccccc21", "note": "(stereo unspecified)", "inhibition (INH)": "Not Active"}
    ]},
    {"biological_target": "T1, Period circadian protein homolog 2 (Homo sapiens) (UniProt O15055)", "T1 sequence (whole entry)": "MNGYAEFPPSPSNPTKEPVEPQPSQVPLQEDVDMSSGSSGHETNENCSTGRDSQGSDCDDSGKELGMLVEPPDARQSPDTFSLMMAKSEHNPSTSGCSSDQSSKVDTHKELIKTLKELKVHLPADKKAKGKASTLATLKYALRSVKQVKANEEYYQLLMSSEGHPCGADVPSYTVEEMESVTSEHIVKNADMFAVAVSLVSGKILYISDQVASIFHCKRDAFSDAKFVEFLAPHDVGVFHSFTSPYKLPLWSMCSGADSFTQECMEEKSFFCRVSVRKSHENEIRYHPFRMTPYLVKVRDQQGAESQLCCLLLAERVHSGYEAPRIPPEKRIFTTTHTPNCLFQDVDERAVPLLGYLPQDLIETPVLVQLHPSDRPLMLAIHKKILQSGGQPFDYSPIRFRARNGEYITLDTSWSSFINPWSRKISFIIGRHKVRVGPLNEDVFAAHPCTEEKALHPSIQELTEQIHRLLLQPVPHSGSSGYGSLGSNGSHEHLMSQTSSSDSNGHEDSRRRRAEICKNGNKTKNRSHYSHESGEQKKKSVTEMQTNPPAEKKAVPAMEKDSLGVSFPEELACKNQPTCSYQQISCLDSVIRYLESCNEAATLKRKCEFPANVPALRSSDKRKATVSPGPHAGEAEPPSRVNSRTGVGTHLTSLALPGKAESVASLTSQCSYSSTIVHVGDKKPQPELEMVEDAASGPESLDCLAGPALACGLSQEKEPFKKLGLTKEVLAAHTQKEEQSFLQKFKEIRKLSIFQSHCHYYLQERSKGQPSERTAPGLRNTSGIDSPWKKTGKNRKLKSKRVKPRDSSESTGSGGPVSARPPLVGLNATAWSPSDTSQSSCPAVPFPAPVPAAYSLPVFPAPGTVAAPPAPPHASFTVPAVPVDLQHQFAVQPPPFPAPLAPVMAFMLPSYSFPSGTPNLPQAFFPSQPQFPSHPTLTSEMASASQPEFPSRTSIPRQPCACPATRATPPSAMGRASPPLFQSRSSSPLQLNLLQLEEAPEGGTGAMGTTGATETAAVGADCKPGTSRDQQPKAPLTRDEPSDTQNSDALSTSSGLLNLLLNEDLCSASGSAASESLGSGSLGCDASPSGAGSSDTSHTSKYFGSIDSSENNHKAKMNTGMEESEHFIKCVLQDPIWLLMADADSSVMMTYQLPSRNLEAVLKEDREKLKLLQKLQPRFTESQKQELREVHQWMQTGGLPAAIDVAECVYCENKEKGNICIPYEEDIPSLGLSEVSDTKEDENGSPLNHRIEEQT", "test": "Reduction of amplitude effect of PER2 in human U2OS cells harboring Per2-dLuc luciferase reporter gene assessed as effects on circadian rhythms", "assay_type": "cell-based", "details": "not given", "procedure,_shortened": "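Human osteosarcoma U2OS cells carrying a Per2-dLuc luciferase reporter, treated continuously; circadian luminescence rhythm amplitude followed. 8-point threefold dilution series; EC50 taken as concentration giving 50% of the compound's own maximal response (titrations without plateau give no EC50).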", "values": [
      {"compound": "CC(C)S(=O)(=O)N(Cc1ccco1)CC(O)Cn1c2ccccc2c2ccccc21", "note": "(stereo unspecified)", "Activity": "Dose-dependent effect"},
      {"compound": "O=S1(=O)CCCN1CC(O)Cn1c2ccccc2c2ccccc21", "note": "(stereo unspecified)", "Activity": "Dose-dependent effect"},
      {"compound": "CC(C)N(CC(O)Cn1c2ccccc2c2ccccc21)S(C)(=O)=O", "note": "(stereo unspecified)", "Activity": "Dose-dependent effect"},
      {"compound": "O=S1(=O)CCN1CC(O)Cn1c2ccccc2c2ccccc21", "note": "(stereo unspecified)", "Activity": "Dose-dependent effect"},
      {"compound": "O=S(=O)(C1CCCCC1)N(Cc1ccco1)CC(O)Cn1c2ccccc2c2ccccc21", "note": "(stereo unspecified)", "Activity": "Dose-dependent effect"},
      {"compound": "CCS(=O)(=O)N(Cc1ccco1)CC(O)Cn1c2ccccc2c2ccccc21", "note": "(stereo unspecified)", "Activity": "Dose-dependent effect"},
      {"compound": "CS(=O)(=O)N(CC(O)Cn1c2ccccc2c2ccccc21)c1ccc(F)cc1", "note": "(stereo unspecified)", "Activity": "Dose-dependent effect"},
      {"compound": "CS(=O)(=O)N(CC(O)Cn1c2ccccc2c2ccccc21)C1CCCC1", "note": "(stereo unspecified)", "Activity": "Dose-dependent effect"},
      {"compound": "CS(=O)(=O)N(CC(O)Cn1c2ccccc2c2ccccc21)c1ccccc1F", "note": "(stereo unspecified)", "Activity": "Dose-dependent effect"},
      {"compound": "CS(=O)(=O)N(CC(O)Cn1c2ccccc2c2ccccc21)C1CC1", "note": "(stereo unspecified)", "Activity": "Dose-dependent effect"},
      {"compound": "O=S(=O)(C1CC1)N(Cc1ccco1)CC(O)Cn1c2ccccc2c2ccccc21", "note": "(stereo unspecified)", "Activity": "Dose-dependent effect"},
      {"compound": "CN1CCN(CC(O)Cn2c3ccccc3c3ccccc32)S1(=O)=O", "note": "(stereo unspecified)", "Activity": "Dose-dependent effect"},
      {"compound": "CS(=O)(=O)N(CC(O)Cn1c2ccccc2c2ccccc21)c1cccc(F)c1", "note": "(stereo unspecified)", "Activity": "Dose-dependent effect"},
      {"compound": "CC(C)CS(=O)(=O)N(Cc1ccco1)CC(O)Cn1c2ccccc2c2ccccc21", "note": "(stereo unspecified)", "Activity": "Dose-dependent effect"},
      {"compound": "CN1CCCN(CC(O)Cn2c3ccccc3c3ccccc32)S1(=O)=O", "note": "(stereo unspecified)", "Activity": "Dose-dependent effect"},
      {"compound": "O=S1(=O)NCCCN1CC(O)Cn1c2ccccc2c2ccccc21", "note": "(stereo unspecified)", "Activity": "Dose-dependent effect"},
      {"compound": "CCCN(CC(O)Cn1c2ccccc2c2ccccc21)S(C)(=O)=O", "note": "(stereo unspecified)", "Activity": "Dose-dependent effect"},
      {"compound": "O=S1(=O)CCCCN1CC(O)Cn1c2ccccc2c2ccccc21", "note": "(stereo unspecified)", "Activity": "Dose-dependent effect"},
      {"compound": "O=S1(=O)COCCN1CC(O)Cn1c2ccccc2c2ccccc21", "note": "(stereo unspecified)", "Activity": "Dose-dependent effect"},
      {"compound": "O=S(=O)(C1CCOC1)N(Cc1ccco1)CC(O)Cn1c2ccccc2c2ccccc21", "note": "(stereo unspecified)", "Activity": "Dose-dependent effect"},
      {"compound": "CS(=O)(=O)N(CC(O)Cn1c2ccccc2c2ccccc21)C1CCC1", "note": "(stereo unspecified)", "Activity": "Dose-dependent effect"},
      {"compound": "O=S1(=O)NCCN1CC(O)Cn1c2ccccc2c2ccccc21", "note": "(stereo unspecified)", "Activity": "Dose-dependent effect"},
      {"compound": "CS(=O)(=O)N(CC(O)Cn1c2ccccc2c2ccccc21)C1COC1", "note": "(stereo unspecified)", "Activity": "Dose-dependent effect"},
      {"compound": "O=S(=O)(c1ccccc1)N(Cc1ccco1)CC(O)Cn1c2ccccc2c2ccccc21", "note": "(stereo unspecified)", "Activity": "Dose-dependent effect"},
      {"compound": "CS(=O)(=O)N(CC(O)Cn1c2ccccc2c2ccccc21)C1CC(F)(F)C1", "note": "(stereo unspecified)", "Activity": "Dose-dependent effect"},
      {"compound": "CS(=O)(=O)N(CC(O)Cn1c2ccccc2c2ccccc21)c1ccccc1", "note": "(stereo unspecified)", "Activity": "Dose-dependent effect"},
      {"compound": "CS(=O)(=O)N(CC(O)Cn1c2ccccc2c2ccccc21)C1CCCCC1", "note": "(stereo unspecified)", "Activity": "Dose-dependent effect"},
      {"compound": "CS(=O)(=O)N(CC(O)Cn1c2ccccc2c2ccccc21)C1CCOCC1", "note": "(stereo unspecified)", "Activity": "Dose-dependent effect"},
      {"compound": "CN(CC(O)Cn1c2ccccc2c2ccccc21)S(C)(=O)=O", "note": "(stereo unspecified)", "Activity": "Dose-dependent effect"},
      {"compound": "O=S(=O)(Cc1ccccc1)N(Cc1ccco1)CC(O)Cn1c2ccccc2c2ccccc21", "note": "(stereo unspecified)", "Activity": "Dose-dependent effect"},
      {"compound": "CS(=O)(=O)N(CC(O)Cn1c2ccccc2c2ccccc21)C1CCC(F)(F)CC1", "note": "(stereo unspecified)", "Activity": "Dose-dependent effect"},
      {"compound": "CS(=O)(=O)NCC(O)Cn1c2ccccc2c2ccccc21", "note": "(stereo unspecified)", "Activity": "Dose-dependent effect"},
      {"compound": "CS(=O)(=O)N(Cc1ccccc1)CC(O)Cn1c2ccccc2c2ccccc21", "note": "(stereo unspecified)", "Activity": "Dose-dependent effect"},
      {"compound": "CCN(CC(O)Cn1c2ccccc2c2ccccc21)S(C)(=O)=O", "note": "(stereo unspecified)", "Activity": "Dose-dependent effect"},
      {"compound": "COCCN(CC(O)Cn1c2ccccc2c2ccccc21)S(C)(=O)=O", "note": "(stereo unspecified)", "Activity": "Dose-dependent effect"},
      {"compound": "CC(C)CN(CC(O)Cn1c2ccccc2c2ccccc21)S(C)(=O)=O", "note": "(stereo unspecified)", "Activity": "Dose-dependent effect"},
      {"compound": "CCCCS(=O)(=O)N(Cc1ccco1)CC(O)Cn1c2ccccc2c2ccccc21", "note": "(stereo unspecified)", "Activity": "Dose-dependent effect"},
      {"compound": "COCCS(=O)(=O)N(Cc1ccco1)CC(O)Cn1c2ccccc2c2ccccc21", "note": "(stereo unspecified)", "Activity": "Dose-dependent effect"},
      {"compound": "CCCS(=O)(=O)N(Cc1ccco1)CC(O)Cn1c2ccccc2c2ccccc21", "note": "(stereo unspecified)", "Activity": "Dose-dependent effect"}
    ]},
    {"test_system": "Salmonella typhimurium", "test": "Genotoxicity in Salmonella typhimurium by Ames assay", "assay_type": "toxicity, organism-based", "details": "salmonella enterica subsp. enterica serovar typhimurium", "values": [
      {"compound": "O=S1(=O)CCCN1CC(O)Cn1c2ccccc2c2ccccc21", "note": "(stereo unspecified)", "Activity": "Non-toxic"}
    ]}
  ]
}
